Laboratory results reported in ChEMBL document CHEMBL4725317 (Bioorg Med Chem Lett, 2020).

Experiments:
[1] = In vivo inhibition of SGLT2 in overnight fasted Sprague-Dawley rat assessed as amount of urinary glucose excretion assessed per 4 hrs at 10 mg/kg, po; assay type: functional
Outline: (§1)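 Overnight-fasted SD rats dosed orally at 1 or 10 mg/kg in 0.5% Methocel (vehicle controls) 60 min before oral glucose challenge. […] N=8 per group; mean ± SEM; one-way ANOVA-Dunnett.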

[2] = Tmax in Sprague-Dawley rat at 2 mg/kg, iv or 10 mg/kg, po; assay type: ADME, organism-based; conditions: in vivo
Outline: (§2)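 Male Sprague Dawley rats dosed 2 mg/kg IV (vehicle 20% HPbCD) or 10 mg/kg PO (vehicle 0.5% Methocel); pharmacokinetic parameters derived from plasma exposure.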

[3] = Half life in Sprague-Dawley rat at 2 mg/kg, iv; assay type: ADME, organism-based; conditions: in vivo; outline: as §2
[4] = In vivo inhibition of SGLT1 in overnight fasted Sprague-Dawley rat assessed as amount of urinary glucose excretion assessed per 4 hrs at 1 mg/kg, po; assay type: functional; outline: as §1
[5] = Stability of compound in human liver microsomes assessed as parent compound remaining at 1 uM measured at 10 mins in presence of NADPH; assay type: ADME, Microsome; conditions: for remaining at 10 min, 1 µM: liver microsomes, read-out: Stabilty
Outline: (§3)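 Test compound at 1 μM with human, mouse or rat liver microsomes (0.5 mg/ml protein) plus NADPH cofactor; final solvents 0.01% DMSO, 0.05% acetonitrile; percent parent remaining at 10 min. Verapamil, cerivastatin and warfarin as positive controls. SD given when multiple batches were tested.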

[6] = AUC (0 to infinity) in Sprague-Dawley rat at 2 mg/kg, iv or 10 mg/kg, po; assay type: ADME, organism-based; design: dose 10 mg/kg; conditions: in vivo; outline: as §2
[7] = tested on: Rattus norvegicus; experiment: Hypoglycemic activity in overnight fasted Sprague-Dawley rat assessed as percent reduction in blood glucose AUC at 1 mg/kg, po measured after 4 hrs post glucose challenge by OGTT relative to control; assay type: functional; design: scale not given: the % may be the effect or the level left; outline: as §1
[8] = Volume of distribution at steady state in Sprague-Dawley rat at 2 mg/kg, iv or 10 mg/kg, po; assay type: ADME, organism-based; conditions: in vivo, read-out: Vdss; outline: as §2
[9] = Cmax in Sprague-Dawley rat at 2 mg/kg, iv or 10 mg/kg, po; assay type: ADME, organism-based; design: dose 10 mg/kg; conditions: in vivo; outline: as §2
[10] = Clearance in Sprague-Dawley rat at 2 mg/kg, iv or 10 mg/kg, po; assay type: ADME, organism-based; conditions: in vivo; outline: as §2
[11] = Oral bioavailability in Sprague-Dawley rat at 10 mg/kg; assay type: ADME, organism-based; conditions: in vivo; outline: as §2
[12] = Half life in human liver microsomes at 1 uM measured at 10 mins in presence of NADPH; assay type: ADME, Microsome
[13] = Stability of compound in rat liver microsomes assessed as parent compound remaining at 1 uM measured at 10 mins in presence of NADPH; assay type: ADME, Microsome; conditions: liver microsomes, read-out: Stabilty; outline: as §3
[14] = Stability of compound in mouse liver microsomes assessed as parent compound remaining at 1 uM measured at 10 mins in presence of NADPH; assay type: ADME, Microsome; conditions: read-out: Stabilty; outline: as §3
[15] = tested on: Rattus norvegicus; experiment: Hypoglycemic activity in overnight fasted Sprague-Dawley rat assessed as percent reduction in blood glucose AUC at 10 mg/kg, po measured after 4 hrs post glucose challenge by OGTT relative to control; assay type: functional; design: scale not given: the % may be the effect or the level left; outline: as §1
[16] = In vivo inhibition of SGLT1/2 in overnight fasted Sprague-Dawley rat assessed as amount of urinary glucose excretion assessed per 4 hrs at 1 mg/kg, po; assay type: functional; outline: as §1
[17] = tested on: Rattus norvegicus; experiment: In vivo inhibition of SGLT1/2 in overnight fasted po dosed Sprague-Dawley rat assessed as reduction in blood glucose by OGTT; assay type: functional, organism-based; conditions: dose mg/kg 1-10
[18] = target: T1, Sodium/glucose cotransporter 2 (Homo sapiens) (UniProt P31639); experiment: Inhibition of human SGLT2 expressed in CHO cells assessed as reduction in [14C]-methyl-alpha -D-glucopyranoside accumulation at 0.3 uM relative to control; assay type: cell-based
T1 sequence (whole entry): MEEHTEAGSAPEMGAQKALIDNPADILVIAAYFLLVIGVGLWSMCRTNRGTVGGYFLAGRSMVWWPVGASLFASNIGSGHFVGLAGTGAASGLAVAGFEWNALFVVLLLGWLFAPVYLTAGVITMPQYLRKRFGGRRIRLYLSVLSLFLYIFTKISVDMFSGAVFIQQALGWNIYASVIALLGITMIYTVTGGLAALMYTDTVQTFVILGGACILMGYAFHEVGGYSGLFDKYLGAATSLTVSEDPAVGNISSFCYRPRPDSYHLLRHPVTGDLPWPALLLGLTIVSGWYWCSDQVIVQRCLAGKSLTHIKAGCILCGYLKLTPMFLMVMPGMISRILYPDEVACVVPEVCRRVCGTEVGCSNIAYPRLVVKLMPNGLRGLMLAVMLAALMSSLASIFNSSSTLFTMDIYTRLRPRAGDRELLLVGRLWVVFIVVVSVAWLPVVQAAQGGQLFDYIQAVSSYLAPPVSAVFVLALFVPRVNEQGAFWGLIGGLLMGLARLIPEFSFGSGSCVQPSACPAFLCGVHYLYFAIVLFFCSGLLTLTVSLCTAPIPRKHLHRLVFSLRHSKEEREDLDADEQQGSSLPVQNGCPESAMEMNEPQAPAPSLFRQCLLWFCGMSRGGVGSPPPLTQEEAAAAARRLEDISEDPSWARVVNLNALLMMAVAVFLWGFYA
Outline: (§4)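 CHO cells expressing human SGLT1 or SGLT2; inhibition of [14C]methyl D-glucopyranoside (AMG) accumulation measured with test compound at 0.3 μM.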

[19] = target: T2, Sodium/glucose cotransporter 1 (Homo sapiens) (UniProt P13866); experiment: Inhibition of human SGLT1 expressed in CHO cells assessed as reduction in [14C]-methyl-alpha -D-glucopyranoside accumulation at 0.3 uM relative to control; assay type: cell-based; outline: as §4
T2 sequence (whole entry): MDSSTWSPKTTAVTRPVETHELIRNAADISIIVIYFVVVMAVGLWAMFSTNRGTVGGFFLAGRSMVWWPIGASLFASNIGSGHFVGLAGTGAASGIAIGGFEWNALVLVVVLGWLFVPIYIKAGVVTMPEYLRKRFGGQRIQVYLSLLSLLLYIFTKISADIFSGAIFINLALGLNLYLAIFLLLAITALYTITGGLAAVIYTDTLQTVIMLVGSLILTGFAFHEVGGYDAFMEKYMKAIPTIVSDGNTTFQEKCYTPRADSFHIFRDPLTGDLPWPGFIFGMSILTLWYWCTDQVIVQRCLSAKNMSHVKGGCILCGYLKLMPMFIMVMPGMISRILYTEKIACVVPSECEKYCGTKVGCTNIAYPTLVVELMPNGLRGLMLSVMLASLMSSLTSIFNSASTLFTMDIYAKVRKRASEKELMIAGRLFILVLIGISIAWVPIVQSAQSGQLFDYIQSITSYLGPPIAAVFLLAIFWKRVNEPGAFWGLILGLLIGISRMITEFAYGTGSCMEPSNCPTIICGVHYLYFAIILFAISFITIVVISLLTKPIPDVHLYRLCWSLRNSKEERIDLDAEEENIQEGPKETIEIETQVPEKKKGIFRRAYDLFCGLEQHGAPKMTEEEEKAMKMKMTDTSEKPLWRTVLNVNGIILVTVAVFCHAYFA

| Tmax [2] | half-life [3] | Vd [8] | Cmax [9] | clearance [10] | bioavailability [11] | remaining at 10 min, 1 µM [13] | remaining at 10 min, 1 µM [14] | remaining at 10 min, 1 µM [5] | Compound | further results |
| --- | --- | --- | --- | --- | --- | --- | --- | --- | --- | --- |
| 0.31 h | 3.71 h | 0.91 L/kg | 5240 ng/mL | 3.92 mL/min/kg | 46.8% | 94% | 106% | – | OC[C@H]1O[C@@H](c2cc(Cc3cc4ccccc4s3)c(Cl)cc2O)[C@H](O)[C@@H](O)C1(F)F | Activity [1]: 0.005 g; Activity [4]: 0.001 g; Stabilty ([5]; microsomes, 10 min, 1 µM): 120%; AUC(0-inf) [6]: 18600 ng·h/mL; Activity [7]: 16%; t1/2 [12]: > 3 h; Activity [15]: 41.4% |
| 0.42 h | 4.85 h | 1.89 L/kg | 549 ng/mL | 10.9 mL/min/kg | 17.4% | 58% | 97% | 90% | COc1ccc(Cc2cc([C@@H]3O[C@H](CO)C(F)(F)[C@H](O)[C@H]3O)c(O)cc2Cl)cc1 | AUC(0-inf) [6]: 2700 ng·h/mL; Activity [7]: 38.4%; Activity [16]: 0.099 g; inhibition [17]: Dose-dependent effect; Activity [15]: 62.8% |
| – | – | – | – | – | – | – | – | – | COc1cc(OC)c([C@@H]2O[C@H](CO)[C@@](C)(F)[C@H](O)[C@H]2O)cc1Cc1ccc2c(c1)OCCO2 | inhibition [18]: 59%; inhibition [19]: 25% |
| 0.25 h | 1.52 h | 2.41 L/kg | 274 ng/mL | 72 mL/min/kg | 21.8% | 101% | 98% | 103% | COc1cc(O)c([C@@H]2O[C@H](CO)[C@@](C)(F)[C@H](O)[C@H]2O)cc1Cc1ccc2c(c1)OCCO2 | – |
| – | – | – | – | – | – | 18% | 74% | 96% | OC[C@H]1O[C@@H](c2cc(Cc3ccc4c(c3)OCCO4)c(Cl)cc2O)[C@H](O)[C@@H](O)C1(F)F | – |
| – | – | – | – | – | – | – | – | – | COc1cc(Cl)c(Cc2ccc3c(c2)OCCO3)cc1[C@@H]1O[C@H](CO)C(F)(F)[C@H](O)[C@H]1O | inhibition [18]: 78%; inhibition [19]: 37% |
| – | – | – | – | – | – | 26% | 97% | 99% | COc1cc(O)c([C@@H]2O[C@H](CO)C(F)(F)[C@H](O)[C@H]2O)cc1Cc1ccc2c(c1)OCCO2 | – |
